Legend:
[1] = cited from earlier work
[2] = single administration at 1.0 mmol/kg in rats; cited from earlier work
[3] = system: blood-brain barrier (BBB); assay: In situ rat brain perfusion of Gd-DTPA, quantitative T1 mapping MRI; format: in vivo, Sprague-Dawley rats; conditions: Gd-DTPA 0.6 mmol/kg, brain-ventral
How it was run: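 Adult male Sprague-Dawley rats (250–350 g). A 10-sec saline post-perfusion wash followed. Sacrificed animals underwent quantitative T1 mapping MRI at room temperature; R1 = 1/T1 was taken per brain region.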

[4] = system: blood-brain barrier (BBB); conditions: cited from earlier work

Compound: CC[C@@]1(O)C(=O)OCc2c1cc1n(c2=O)Cc2cc3ccccc3nc2-1 [CPT, camptothecin]
- time of conversion to the CPT-carboxylate form ([1]; phosphate-buffered saline solution containing 4% human plasma): 11 min
- pH below which the lactone group is stable ([1]; undergoes lactone hydrolysis to CPT-carboxylate at pH 7.4, no reference given): < 5.5

Compound: O=C([O-])CN(CCN(CC(=O)[O-])CC(=O)O)CCN(CC(=O)[O-])CC(=O)O.[Gd+3] [Gd-DTPA, gadolinium-diethylenetriaminepentaacetate]
- tolerability / organ toxicity [2]: well tolerated without any organ toxicity
- R1 values, Gd-DTPA in presence of HAV6 compared to Gd-DTPA and vehicle ([3]; HAV6 1.0 mM, olfactory bulb, hippocampus, cerebellum, deep-rostral, deep-caudal regions): more significantly increased R1 values
- R1 values, Gd-DTPA and vehicle compared to vehicle only ([3]; cortex, deep-caudal): increased R1 values

Compound: Ac-SHAVSS-NH2 [HAV6, Ac-SHAVSS-NH2]
- brain delivery of IRdye 800cw-PEG delivered 1 h after administration of peptide ([4]; 25 kDa IRdye 800cw-PEG): no enhancement of brain delivery
- duration of BBB opening ([4]; Balb/c mice): less than 1 h

Source: publication PMC4935662 (Molecular pharmaceutics, 2016)
